Laboratory results taken from publication PMC6904836 (International Journal for Parasitology: Drugs and Drug …, 2019).
Values joined by “and” are separate entries in the source; they are usually repeats but may differ in a detail not shown here. Equal entries are not always repeated.

Assays:
[1] = test system: L. major (MHOM/IL/SU73/WR779); test: Luciferase amastigote macrophage assay in RAW 264.7; format: cell-based; conditions: Leishmania major, RAW264.7, 96 h, read-out: EC50 L. major
How it was run: (§1)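 RAW 264.7 macrophages (10,000/well) were incubated 24 h at 37 °C/5% CO2, then infected with luciferase-transfected promastigotes in DMEM + 10% HiFBS. Promastigotes were maintained in Schneider's + 20% HiFBS at 22 °C. Compounds (DMSO stock 11.5 mM) ran from 10 μg/ml in 1:2 dilutions, 0.2% DMSO final, for 96 h at 37 °C. D-luciferin was added at 150 μg/mL final for 30 min before the luminescence read. Amphotericin B control was run in octuplicate.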

[2] = test system: L. guyanensis (MHOM/GY/06/PAB-3985-WR-2853/A Chan); test: as above; format: cell-based; conditions: Leishmania guyanensis, RAW264.7, 96 h, read-out: EC50 L. guyanensis
How it was run: as §1

[3] = test system: L. tropica (MHOM/SU/74/K-27 WR-2995); test: Luciferase amastigote macrophage assay in RAW 264.7; format: cell-based; conditions: Leishmania tropica, RAW264.7, 96 h, read-out: EC50 L. tropica
[4] = test system: L. major (NIH173 (MHOM/IR/-/173)); test: Lesion cure model, BALB/c mice infected with luciferase-expressing L. major; format: in vivo; conditions: BID; for bioluminescence signal (parasite load) at the infection site: vs vehicle control
[5] = test system: L. major (MHOM/SA/85/JISH118); test: L. major - BALB/c mouse model of CL; format: in vivo, BALB/c mice; conditions: for % reduction Lesion size / % reduction Parasite load: n = 5
in vitro = conditions: human
[6] = pH7.4; ref DNDi unpublished data; cited from earlier work
[7] = 50 mg/kg/day, compared to the untreated control
[8] = study 1, 50 mg/kg PO, 5 days, day 11 post end of treatment
[9] = study 2, 50 mg/kg PO, 10 days, day 11 post end of treatment
[10] = study 2, 50 mg/kg PO, 10 days, day 80

## C[C@@H]1[C@H](O)[C@@H](C)/C=C/C=C/C=C/C=C/C=C/C=C/C=C/[C@H](O[C@@H]2O[C@H](C)[C@@H](O)[C@H](N)[C@@H]2O)C[C@@H]2O[C@](O)(C[C@@H](O)C[C@@H](O)[C@H](O)CC[C@@H](O)C[C@@H](O)CC(=O)O[C@H]1C)C[C@H](O)[C@H]2C(=O)O [Amphotericin B, amphotericin B deoxycholate, reference compound]
[1]
  EC50: 30 nM
[2]
  EC50: 30 nM
[3]
  EC50: 10 nM

## O=[N+]([O-])c1cn2c(n1)O[C@@H](COc1ccc(-c3ccc(F)cc3)nc1)CC2 [DNDI-0690]
[1]
  EC50: 340 nM
[2]
  EC50: 850 nM
[4]; study 1, 25 mg/kg PO, 10 days, day 11 post end of treatment
  lesion size reduction vs respective vehicle control: 89.8%
[4]; study 1, 25 mg/kg PO, 10 days
  bioluminescence signal (parasite load) at the infection site: significantly reduce

## Cc1c(C(=O)Nc2ccc3c(c2)B(O)OC3)nnn1-c1ccccn1 [DNDI-6148]
[1]
  EC50: 70 nM
[2]
  EC50: 50 nM
[3]
  EC50: 240 nM
[5]; [7]
  lesion size reduction: no visible nodule
  reduction of the parasite load as measured by qPCR: ~2 log-fold
[5]; Oral, 12.5 mg/kg, BID, 10 days
  % reduction Lesion size: 66.7%
[5]; Oral, 12.5 mg/kg, BID, 10 days, qPCR day 11
  % reduction Parasite load: 92.35%
[5]; Oral, 25 mg/kg, BID, 10 days
  % reduction Lesion size: 85.4%
[5]; Oral, 25 mg/kg, BID, 10 days, qPCR day 11
  % reduction Parasite load: 98.49%
[5]; Oral, 50 mg/kg, BID, 5 days
  % reduction Lesion size: 43.2%
[5]; Oral, 50 mg/kg, BID, 5 days, qPCR
  % reduction Parasite load: 100.00%
[5]; Oral, 50 mg/kg, BID, 10 days
  % reduction Lesion size: 100.0% and 75.7% and 91.9%
[5]; Oral, 50 mg/kg, BID, 10 days, qPCR day 11, 50 mg/kg
  % reduction Parasite load: 99.56% and 100.00% and 98.41%
[5]; Oral, 50 mg/kg, QD, 10 days
  % reduction Lesion size: 100.0%
[5]; Oral, 50 mg/kg, QD, 10 days, qPCR day 11
  % reduction Parasite load: 97.73%
[5]; Topical, Sat sol in PG-EtOH (1:1), 50 μl BID, 10 days, qPCR day 11
  % reduction Parasite load: 71.49% and 99.68%
[4]; [8]
  lesion size reduction vs respective vehicle control: 93.2%
  mice clear of any detectable infection: 1/5
[4]; study 1, 50 mg/kg PO, 5 days
  bioluminescence signal (parasite load) at the infection site: significantly reduce
[4]; [9]
  mice cured (no visible lesion), no detectable parasite load by bioluminescence: 3/6
  overall lesion size reduction compared to the average VC lesion size: 99.3%
[4]; study 2, 50 mg/kg PO, 10 days, day 18 post end of treatment
  mice cured, no detectable parasite load: 6/6
[4]; study 2, 50 mg/kg PO, 10 days, day 61 post end of treatment
  mice that had developed papules: 0/5
[4]; study 2, 50 mg/kg PO, 10 days, day 74 post end of treatment
  mice that had developed papules: 1/5
[4]; [10]
  average lesion size: 1.98 mm^2
  mice that had developed lesions: 1/5
In vitro
  EC50: 181000 nM
[6]
  distribution coefficient (log D), DNDi data: 1.92

## O=[N+]([O-])c1cn2c(n1)OC[C@H](Oc1ccc(OC(F)(F)F)cc1)C2 [DNDI-8219, (6 R)-2-Nitro-6-[4-(trifluoromethoxy)phenoxy]-6,7-dihydro-5 H-imidazo[2,1-b][1,3]oxazine]
[1]
  EC50: 30 nM
[2]
  EC50: 380 nM
[3]
  EC50: 1200 nM
In vitro
  EC50: > 200000 nM
